We go through one compound from ChEMBL document CHEMBL3877271, “Antagonizing STAT3 activation with benzo[b]thiophene 1, 1-dioxide based small molecules” (Eur J Med Chem, 2017).

In data set [1] the test system is MDA-MB-231. Nature of the data set: Induction of apoptosis in human MDA-MB-231 cells assessed as late apoptotic cells at 5 uM after 24 hrs by Annexin-V FITC/propidium iodide staining based flow cytometry (reference value: 1.8%). The class given is functional. On the technique in general: A flow cytometer gives signals particle by particle.
Data set [2] in a line: Antiproliferative activity against human MDA-MB-231 cells after 72 hrs by MTT assay. The class given is functional, cell-based. The conditions noted are these: MDA-MB-231, 72 h. An outline of the steps:
(§1)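 Cells in RPMI-1640 with 10% FBS, penicillin/streptomycin, 37 °C, 5% CO₂; seeded 3000-5000 cells/well, left overnight (16 h), then medium replaced with fresh medium holding serial dilutions in triplicate for 72 h. MTT read-out; viability = absorbance of treated/solvent control × 100%. Stattic served as reference.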
(In general: Formazan colour is commonly taken as a measure of viable cells.)

In data set [3] the test system is MDA-MB-231. Nature of the data set: Induction of apoptosis in human MDA-MB-231 cells after 24 hrs by Annexin-V FITC/propidium iodide staining based flow cytometry. The class given is functional, cell-based.
In the next data set the test system is A549. In words: Potency index, ratio of stattic IC50 to compound IC50 for human A549 cells. The format is functional.
Data set [4] relates to MDA-MB-231. In words: Induction of apoptosis in human MDA-MB-231 cells assessed as early apoptotic cells at 1 uM after 24 hrs by Annexin-V FITC/propidium iodide staining based flow cytometry (reference value: 3.8%). The format is functional.
A further data set has as its system Mus musculus. Nature of the data set: Toxicity in ICR mouse implanted with mouse 4T1 cells assessed as body weight loss at 10 mg/kg, ip daily for 11 days measured daily during compound dosing. The format is organism-based. The conditions noted are these: in vivo, 264 h. An outline of the steps: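 4T1-bearing male ICR mice (5 weeks, 6/group), dosed i.p. with PBS/DMSO (8:2) vehicle control. Body weight recorded daily. BI% = (1 − mean treated/mean control body weight) × 100.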

The target in data set [5] is Signal transducer and activator of transcription 3 (Homo sapiens) (UniProt P40763). Nature of the data set: Inhibition of STAT3 phosphorylation at Tyr-705 residue in human MDA-MB-231 cells after 24 hrs by Western blot method. The class given is cell-based.
Chain of Signal transducer and activator of transcription 3 (Homo sapiens) (P40763 whole entry): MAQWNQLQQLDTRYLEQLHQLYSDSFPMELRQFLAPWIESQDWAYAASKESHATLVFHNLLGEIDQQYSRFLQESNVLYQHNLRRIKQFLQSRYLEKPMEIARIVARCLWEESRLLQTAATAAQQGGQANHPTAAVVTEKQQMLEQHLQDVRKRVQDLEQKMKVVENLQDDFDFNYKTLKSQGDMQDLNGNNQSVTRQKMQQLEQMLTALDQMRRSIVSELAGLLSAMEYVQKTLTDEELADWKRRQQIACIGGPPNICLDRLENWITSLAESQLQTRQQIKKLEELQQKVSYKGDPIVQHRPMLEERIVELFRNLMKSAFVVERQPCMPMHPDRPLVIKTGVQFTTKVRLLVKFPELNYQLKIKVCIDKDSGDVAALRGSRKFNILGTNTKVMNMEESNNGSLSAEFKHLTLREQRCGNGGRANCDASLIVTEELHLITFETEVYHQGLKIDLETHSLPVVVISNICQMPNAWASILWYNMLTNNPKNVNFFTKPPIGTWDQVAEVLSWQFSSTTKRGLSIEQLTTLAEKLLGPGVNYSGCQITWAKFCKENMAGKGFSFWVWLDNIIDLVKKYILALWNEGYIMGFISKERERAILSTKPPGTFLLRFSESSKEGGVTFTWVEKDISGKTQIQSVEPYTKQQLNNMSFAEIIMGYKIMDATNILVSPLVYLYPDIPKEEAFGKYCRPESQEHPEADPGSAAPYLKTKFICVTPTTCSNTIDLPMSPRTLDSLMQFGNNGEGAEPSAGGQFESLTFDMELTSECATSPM
For data set [6], the system named is MDA-MB-231. Nature of the data set: Induction of apoptosis in human MDA-MB-231 cells assessed as live cells at 5 uM after 24 hrs by Annexin-V FITC/propidium iodide staining based flow cytometry (reference value: 90.3%). The format is functional.
In data set [7] the target is Signal transducer and activator of transcription 3 (Homo sapiens) (UniProt P40763). In words: Inhibition of IL-6-stimulated STAT3 phosphorylation in human MDA-MB-231 cells preincubated for 12 hrs followed by IL-6 addition measured after 30 mins by Western blot method. The format is cell-based. An outline of the steps: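 Cells adhered overnight in 6-well plates, then serum-starved. Left untreated or given 1-5 µM for 12 h, then stimulated with IL-6 (25 ng/mL). Harvested 30 min later for western blot of p-STAT3.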

The nature of data set [8]: Antiproliferative activity against human MCF7 cells after 72 hrs by MTT assay. The class given is functional, cell-based. The conditions noted are these: MCF7, 72 h. An outline of the steps: as §1
Data set [9] concerns MDA-MB-231. Nature of the data set: Induction of ROS generation in human MDA-MB-231 cells at 5 uM after 24 hrs by DCFH-DA staining based flow cytometry relative to control. The class given is functional. An outline of the steps: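 3 × 10⁵ cells/well in 6-well plates treated 24 h (0, 1, 3, 5 µM). Medium replaced with serum-free medium holding DCFH-DA at 10 µM final, 20 min at 37 °C. Cells washed twice, trypsinised, resuspended in warm PBS and read by flow cytometry.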

Broadly, the IC50 is the concentration that inhibits the measured activity by half. Low values mean higher potency, high ones lower potency. As for `O=S1(=O)C=Cc2cccc(Nc3cccc(C(F)(F)F)c3)c21`, the Activity was 7.2% in the data set on MDA-MB-231 [1]; “Dose-dependent effect” in the data set on MDA-MB-231 [3]; 6.3% with MDA-MB-231 [4]; “Non-Toxic” in the data set with Mus musculus; 75.3% in the data set on MDA-MB-231 [6]. The IC50 in data set [2] was 680 nM; in [8] it was 750 nM. The “Ratio IC50” value in the data set with A549 is recorded as 1.5 - 12. In addition, the inhibition result in data set [5] and in [7] was “Dose-dependent effect” in each case. Besides, the “fold change (FC)” value in the data set with MDA-MB-231 [9] was determined as 1.94.
